Measured values reported in PubChem BioAssay AID504417 (Johns Hopkins Ion Channel Center, 2011).
Values without a mark were called inactive.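 The calls were made as follows: active = potentiation or inhibition of the KCNQ1 potassium channel at any tested concentration, with a dose response curve obtained; inactive = no effect at any concentration, or no dose response.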

Target: Potassium voltage-gated channel subfamily KQT member 1 (Homo sapiens) (UniProt P51787)
Assay: KCNQ1 channel modulation, potentiation or inhibition, dose response, selectivity assay for KCNQ2 activator project, thallium flux, KCNQ1-expressing cells (AID 504417)
Conditions: FluxOR thallium flux fluorescence; series mostly up to 30 µM; potentiation: at the top concentration
How it was run: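 Probe or stimulus: potassium sulfate plus thallium sulfate stimulus, 12.5 mM each in 5x stock / System: CHO cells expressing the KCNQ1 potassium channel / Detection: kinetic FluxOR thallium-flux fluorescence, 10 s baseline plus 110 s post-stimulus / Times: FluxOR dye loading 90 min, compound exposure 20 min, room temperature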

Sequence of Potassium voltage-gated channel subfamily KQT member 1 (Homo sapiens) (P51787 whole entry, looked up): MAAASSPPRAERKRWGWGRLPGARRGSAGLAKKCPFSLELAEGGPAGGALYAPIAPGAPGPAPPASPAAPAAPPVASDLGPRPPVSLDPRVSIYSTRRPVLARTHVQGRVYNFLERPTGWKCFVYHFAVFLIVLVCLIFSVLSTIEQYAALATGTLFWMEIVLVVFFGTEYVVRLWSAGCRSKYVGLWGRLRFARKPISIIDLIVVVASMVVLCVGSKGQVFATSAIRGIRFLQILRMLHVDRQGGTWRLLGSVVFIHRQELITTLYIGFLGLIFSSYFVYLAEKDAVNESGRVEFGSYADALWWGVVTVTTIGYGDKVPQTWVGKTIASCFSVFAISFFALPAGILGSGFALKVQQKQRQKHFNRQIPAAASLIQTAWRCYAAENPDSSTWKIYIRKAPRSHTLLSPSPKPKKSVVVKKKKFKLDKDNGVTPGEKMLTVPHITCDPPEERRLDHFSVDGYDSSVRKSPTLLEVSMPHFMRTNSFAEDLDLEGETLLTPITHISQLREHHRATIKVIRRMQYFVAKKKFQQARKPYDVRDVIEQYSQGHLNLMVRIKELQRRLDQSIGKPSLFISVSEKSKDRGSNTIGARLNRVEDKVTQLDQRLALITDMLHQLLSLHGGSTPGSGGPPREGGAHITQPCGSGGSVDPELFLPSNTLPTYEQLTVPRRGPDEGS

SMILES	potentiation
Cc1cccc(C)c1NC(=O)C1CC2CCC1C2 (stereo not given)	3.65
Cc1cc(C)c(NC(=O)CC(C)(C)C)c(Cl)c1	9.03
Cc1cc(C)c(NC(=O)C2CC3CCC2C3)c(C)c1 (stereo not given)	-11.1
CCCCC(=O)Nc1c(C)cc(C)cc1Cl	9.03
Cc1ccc(C)c(NC(=O)C2CC3CCC2C3)c1 (stereo not given)	16.9
